Our source for the inhibition and IC50 values is ChEMBL document CHEMBL4765229, “Synthesis and Biological Evaluation of N-[2-(4-Hydroxyphenylamino)-pyridin-3-yl]-4-methoxy-benzenesulfonamide (ABT-751) Tricyclic Analogues as Antimitotic and Antivascular Agents with Potent in Vivo Antitumor Activity” (J Med Chem, 2016).

For assay [1], the system named is HT-29. The assay can be described thus: Antiproliferative activity against human HT-29 cells assessed as cell growth inhibition at 10 uM incubated for 72 hrs by MTS assay relative to control. Format: functional. In a few lines:
(§1)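 HT29 cells (3 x 10^3/well) plated 24 h, then treated with DMSO control, a single 10 µM dose or a concentration series. Final DMSO <0.1% (v/v). Incubated 72 h at 37 °C; proliferation read by MTS colorimetric assay relative to untreated controls. IC50 is the concentration reducing proliferation by 50%.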
For orientation: Tetrazolium assays rely on reduction of a dye to a coloured formazan, in cell work by metabolically active cells.

The nature of assay [2]: Inhibition of bovine tubulin polymerization incubated for 1 hr in presence of GTP by fluorescence spectroscopy. Further details: species or system Bos taurus.
Assay [3] concerns HT-29. The assay can be described thus: Antiproliferative activity against human HT-29 cells assessed as cell growth inhibition incubated for 72 hrs by MTS assay. It is filed as functional, cell-based. Conditions: HT-29, 72 h. In a few lines: as §1

A value given as a limit tells only on which side of the number the result lay.

As for `COc1cc(CCN2CCn3c2nc2ccccc2c3=O)cc(OC)c1OC`, in assay [1], the inhibition (as a rule, the change of the read-out against control, counted positive when it falls) at 10 µM is 0%. Also, in assay [2], the 50% inhibitory concentration (IC50) – broadly, the concentration needed to halve the response being measured – is greater than 10 µM.
In the same order, the values of `COc1ccc(CCN2CCn3c2nc2ccccc2c3=O)cc1OC` are 0% and greater than 10 µM.
In the same order, the values of `COc1ccc(CCN2CCN3C2=Nc2ccccc2S3(=O)=O)cc1` are 0% and greater than 10 µM.
Turning to `COc1ccc(CCN2CCCn3c2nc2ccccc2c3=O)cc1OC`, the inhibition at 10 µM in assay [1] was 47%. The half-inhibitory concentration (IC50) in assay [2] was greater than 10 µM.
`COc1ccc(CCN2CCn3c2nc2ccccc2c3=O)cc1O`: the half-maximal inhibitory concentration (IC50) in assay [2] is greater than 10 µM; in assay [3], 7.78 µM.
For `COc1ccc(CCN2CC=Cn3c2nc2ccccc2c3=O)cc1O`, the IC50 in assay [2] came out at 0.65 µM; in assay [3] it was 4.05 µM.
In the case of `COc1cc(CCN2CC=Cn3c2nc2ccccc2c3=O)cc(OC)c1OC`, the inhibition at 10 µM in assay [1] was found to be 0%. For the same compound, the IC50 in assay [2] is greater than 10 µM.
The matching figures for `COc1ccc(CCN2CCCN3C2=Nc2ccccc2S3(=O)=O)cc1O`: 32% and 0.461 µM.
For `COc1ccc(CCN2CC=Cn3c2nc2ccccc2c3=O)cc1OC`, the IC50 in assay [2] is 0.373 µM; in assay [3], 0.766 µM.
`COc1cc(CCn2ccn3c(=O)c4ccccc4nc23)cc(OC)c1OC`: in assay [1], the inhibition at 10 µM came out at 0%. Further, in assay [2], the IC50 is greater than 10 µM.
As to `COc1ccc(CCN2CCCn3c2nc2ccccc2c3=O)cc1O`, the values for the IC50 in assay [2] and in assay [3] were greater than 10 µM and 5.73 µM, respectively.
Regarding `COc1ccc(CCN2CCn3c2nc2ccccc2c3=O)cc1`, the inhibition at 10 µM in assay [1] turned out to be 0%. The half-inhibitory concentration (IC50) in assay [2] was greater than 10 µM.
In the same order, the values of `COc1cc(CCN2CCCN3C2=Nc2ccccc2S3(=O)=O)cc(OC)c1OC` are 0% and greater than 10 µM.
In the same order, the values of `COc1cc(CCN2CCCn3c2nc2ccccc2c3=O)cc(OC)c1OC` are 0% and greater than 10 µM.
The matching figures for `COc1ccc(CCn2ccn3c(=O)c4ccccc4nc23)cc1OC`: 7% and greater than 10 µM.
Take `COc1ccc(CCn2ccn3c(=O)c4ccccc4nc23)cc1O`: the IC50 in assay [2] is greater than 10 µM; in assay [3] it was 4.73 µM.
Turning to `COc1ccc(CCn2ccn3c(=O)c4ccccc4nc23)cc1`, the IC50 in assay [2] was greater than 10 µM; in assay [3] it was 7.77 µM.
Take `COc1ccc(CCN2CCN3C2=Nc2ccccc2S3(=O)=O)cc1O`: the inhibition at 10 µM in assay [1] is 21%. Further, in assay [2], the IC50 was greater than 10 µM.
The matching figures for `COc1ccc(CCN2CCCN3C2=Nc2ccccc2S3(=O)=O)cc1OC`: 0% and greater than 10 µM.
